Assay results published in ChEMBL document CHEMBL3232873, “Development of a bioavailable μ opioid receptor (MOPr) agonist, δ opioid receptor (DOPr) antagonist peptide that evokes antinociception without development of acute tolerance” (J Med Chem, 2014).
Active and inactive are the calls of the source. *1 amine or outer side, *2 acyl side, *3 side chain or, on linkers, in order; H or OH if unused. Where a SMILES comes first, the peptide text is derived from it. Bridges are numbered along the chain shown (N, C = ends). [ ]: non-standard residue; d: D form. The star is where a group is joined. βGlc = OC[C@H]1O[C@@H](*)[C@H](O)[C@@H](O)[C@@H]1O; Dmt = Cc1cc(O)cc(C)c1C[C@H](N)C(=O)O; dPen = CC(C)(S)[C@@H](N)C(=O)O; Aic = NC1(C(=O)O)Cc2ccccc2C1; CH2CH2 = C(C[*:2])[*:1]

Legend:
[1] = target: Kappa-type opioid receptor (Homo sapiens) (UniProt P41145); experiment: Agonist activity at human kappa opioid receptor expressed in rat C6 cells assessed as stimulation of [35S]-GTPgammaS binding after 1 hr by GF/C filters relative to control; format: functional, cell-based
Sequence of Kappa-type opioid receptor (Homo sapiens) (P41145 whole entry): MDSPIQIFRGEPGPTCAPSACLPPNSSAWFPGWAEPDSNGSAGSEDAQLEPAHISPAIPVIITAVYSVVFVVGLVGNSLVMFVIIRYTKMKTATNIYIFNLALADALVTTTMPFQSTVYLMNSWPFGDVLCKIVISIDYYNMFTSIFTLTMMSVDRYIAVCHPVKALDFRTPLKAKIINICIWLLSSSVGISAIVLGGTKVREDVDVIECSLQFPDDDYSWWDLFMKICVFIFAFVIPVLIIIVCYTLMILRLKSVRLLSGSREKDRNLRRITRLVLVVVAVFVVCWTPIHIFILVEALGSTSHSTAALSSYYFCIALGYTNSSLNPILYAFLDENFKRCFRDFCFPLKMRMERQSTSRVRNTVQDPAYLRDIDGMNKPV

[2] = target: Delta-type opioid receptor (Rattus norvegicus) (UniProt P33533); experiment: Agonist activity at rat delta opioid receptor expressed in rat C6 cells assessed as stimulation of [35S]-GTPgammaS binding after 1 hr by GF/C filters relative to control; format: functional, cell-based
Sequence of Delta-type opioid receptor (Rattus norvegicus) (P33533 whole entry): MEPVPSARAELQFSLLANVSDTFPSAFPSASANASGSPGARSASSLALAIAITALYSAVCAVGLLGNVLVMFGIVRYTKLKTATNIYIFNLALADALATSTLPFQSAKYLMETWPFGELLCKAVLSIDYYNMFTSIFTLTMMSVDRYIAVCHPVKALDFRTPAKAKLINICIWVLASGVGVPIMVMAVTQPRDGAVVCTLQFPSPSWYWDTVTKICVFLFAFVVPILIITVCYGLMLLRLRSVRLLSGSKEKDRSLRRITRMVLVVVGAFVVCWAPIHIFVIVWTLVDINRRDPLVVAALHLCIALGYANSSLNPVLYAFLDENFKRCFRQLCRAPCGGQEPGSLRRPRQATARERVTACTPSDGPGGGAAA
Summary of the method: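 Membranes (10–20 μg protein) from C6 glioma cells stably expressing rat DOPr, incubated 1 h at room temperature in 50 mM Tris-HCl, 100 mM NaCl, 5 mM MgCl2, pH 7.4, with 0.1 nM [35S]GTPγS, 30 μM GDP and varied peptide concentrations. GF/C filtration, scintillation counting. […] At least three assays in duplicate.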

[3] = target: Delta-type opioid receptor (Rattus norvegicus) (UniProt P33533); experiment: Antagonist activity at rat delta opioid receptor expressed in rat C6 cells assessed as [35S]-GTPgammaS binding after 1 hr by GF/C filters; format: functional, cell-based
Summary of the method: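 Membranes (10–20 μg protein/well) from C6 glioma cells stably expressing rat DOPr were incubated 1 h at room temperature in 50 mM Tris-HCl, 100 mM NaCl, 5 mM MgCl2, pH 7.4, with 0.1 nM [35S]GTPγS and 30 μM GDP. Bound label was filtered, washed 10× with cold buffer, and scintillation-counted. Ke was derived by formula using a single peptide concentration. Mean ± SEM, ≥3 assays in duplicate.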

[4] = target: Mu-type opioid receptor (Rattus norvegicus) (UniProt P33535); experiment: Agonist activity at rat mu opioid receptor expressed in rat C6 cells assessed as stimulation of [35S]-GTPgammaS binding after 1 hr by GF/C filters relative to control; format: functional, cell-based
Sequence of Mu-type opioid receptor (Rattus norvegicus) (P33535 whole entry): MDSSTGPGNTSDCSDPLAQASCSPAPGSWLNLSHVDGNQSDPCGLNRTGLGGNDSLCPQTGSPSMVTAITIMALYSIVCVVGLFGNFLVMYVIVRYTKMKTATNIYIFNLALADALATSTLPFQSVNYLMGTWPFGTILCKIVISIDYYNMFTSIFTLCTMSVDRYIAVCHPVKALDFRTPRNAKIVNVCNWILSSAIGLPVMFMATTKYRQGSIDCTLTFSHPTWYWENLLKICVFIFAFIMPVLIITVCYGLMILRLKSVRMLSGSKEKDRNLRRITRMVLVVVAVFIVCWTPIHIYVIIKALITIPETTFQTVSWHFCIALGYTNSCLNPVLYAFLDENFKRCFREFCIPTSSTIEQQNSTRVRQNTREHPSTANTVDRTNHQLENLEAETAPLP
Summary of the method: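 C6 glioma membranes (rat MOPr, stable; 10–20 μg protein) incubated 1 h at room temperature in 50 mM Tris-HCl, 100 mM NaCl, 5 mM MgCl2, pH 7.4, with 0.1 nM [35S]GTPγS, 30 μM GDP and varying peptide concentrations. GF/C filtration, counting. […] EC50 and maximum from nonlinear regression. At least three assays in duplicate.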

Mus musculus [5] = experiment: Antinociceptive effect in C57BL/6 mouse assessed as tail withdrawal latency at 10 mg/kg, ip by warm water tail withdrawal assay relative to 20 secs cutoff time; format: functional; conditions: route intraperitoneal
Summary of the method: (§1)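 Adult male and female C57BL/6 mice (20–35 g, 8–16 weeks). Saline ip, then baseline latency 30 min later. Cumulative ip doses in saline were given at 30 min intervals, with latency read 30 min after each dose. Tail tip (2–3 cm) placed in 50 °C water; withdrawal or flick latency recorded, 20 s cutoff.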

Mus musculus [6] = experiment: Antinociceptive effect in C57BL/6 mouse assessed as maximum effect at 10 mg/kg, ip after 90 mins followed by treated with second dose measured up to 200 mins by acute tolerance/warm water tail withdrawal assay; format: functional, organism-based; set-up: dose 10 mg/kg
Summary of the method: (§2)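 Separate groups of C57BL/6 mice got ip saline or 10 mg/kg compound after baseline, with 50 °C tail-withdrawal latency (20 s cutoff) at 15, 30, 45, 60 and 90 min. At 90–120 min all mice received 10 mg/kg ip, read at 15, 30, 60 and 90 min. AUC over baseline was computed per mouse and averaged by group; naive and pretreated groups compared by t-test.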

Mus musculus [7] = experiment: Antinociceptive effect in C57BL/6 mouse assessed as tail withdrawal latency at 10 mg/kg, ip by warm water tail withdrawal assay in presence of 3.2 mg/kg, ip naltrexone nonselective opioid antagonist; format: functional, organism-based
Summary of the method: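 C57BL/6 mice, both sexes. Saline or 3.2 mg/kg naltrexone ip 30 min before 10 mg/kg test compound ip, all in saline. Tail-withdrawal latency in 50 °C water (20 s cutoff) read 30 min after pretreatment and 30 min after test injection.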

Mus musculus [8] = organism: Mus musculus; experiment: Antinociceptive effect in C57BL/6 mouse assessed as tail withdrawal latency by warm water tail withdrawal assay relative to 20 secs cutoff time; format: functional, organism-based; summary of the method: as §1
Mus musculus [9] = experiment: Antinociceptive effect in C57BL/6 mouse assessed as maximum effect at 10 mg/kg, ip after 30 mins by acute tolerance/warm water tail withdrawal assay; format: functional, organism-based; set-up: dose 10 mg/kg; summary of the method: as §2
Mus musculus [10] = experiment: Antinociceptive effect in C57BL/6 mouse assessed as maximum effect at 10 mg/kg, ip after 90 mins by acute tolerance/warm water tail withdrawal assay; format: functional, organism-based; set-up: dose 10 mg/kg; summary of the method: as §2
Mus musculus [11] = experiment: Antinociceptive effect in C57BL/6 mouse assessed as tail withdrawal latency at 10 mg/kg, ip measured between 30 and 60 mins by warm water tail withdrawal assay relative to 20 secs cutoff time; format: functional, organism-based; set-up: dose 10 mg/kg

| SMILES | Efficacy [1] | Efficacy [2] | Ke [3] | Efficacy [4] | Activity (Mus musculus [5]) | Activity (Mus musculus [6]) | Activity (Mus musculus [7]) | Activity (Mus musculus [8]) | Activity (Mus musculus [9]) | Activity (Mus musculus [10]) | Activity (Mus musculus [11]) |
| --- | --- | --- | --- | --- | --- | --- | --- | --- | --- | --- | --- |
| Cc1cc(O)cc(C)c1C[C@H](N)C(=O)N[C@@H]1CSCCSC(C)(C)[C@H](C(=O)O)NC(=O)C2(Cc3ccccc3C2)NC1=O (H-[Dmt][dC][Aic][dPen]-OH; linker 2-4 via CH2CH2) | inactive | inactive | 4.4 nM | 59% | – | – | – | – | – | – | – |
| Cc1cc(O)cc(C)c1C[C@H](N)C(=O)N[C@@H]1CSCCSC(C)(C)[C@H](C(=O)N[C@@H](CO[C@@H]2O[C@H](CO)[C@@H](O)[C@H](O)[C@H]2O)C(N)=O)NC(=O)C2(Cc3ccccc3C2)NC1=O (H-[Dmt][dC][Aic][dPen]S(βGlc)-NH2; linker 2-4 via CH2CH2) | inactive | inactive | 6.1 nM | – | 80% | Active | inactive | Dose-dependent effect | Active | inactive | Active |
| Cc1cc(O)cc(C)c1C[C@H](N)C(=O)N[C@@H]1CSCCSC(C)(C)[C@H](C(=O)N[C@@H](CO)C(N)=O)NC(=O)C2(Cc3ccccc3C2)NC1=O (H-[Dmt][dC][Aic][dPen]S-NH2; linker 2-4 via CH2CH2) | inactive | inactive | – | – | – | – | – | – | – | – | – |
| Cc1cc(O)cc(C)c1C[C@H](N)C(=O)N[C@@H]1CSCCSC(C)(C)[C@H](C(=O)N[C@@H](CO)C(=O)O)NC(=O)C2(Cc3ccccc3C2)NC1=O (H-[Dmt][dC][Aic][dPen]S-OH; linker 2-4 via CH2CH2) | inactive | inactive | – | – | – | – | – | – | – | – | – |
